Changes are numbered by the printed parent chain.
Tests used:
[1] = system: Mus musculus; test: Dose required to reduce the rectal temperature (hypothermia) by 2 degree Celsius was determined in vivo in mice; type: functional
Outline: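 Rectal temperature of male ICR mice was taken with a thermoprobe before and 30 min after sc dosing. Dosing started at 30 mg/kg and fell by thirds until a drop over 2 °C no longer occurred, giving ED Δ2°C. Each dose group had 3-6 mice.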

[2] = molecular target: T1, Muscarinic acetylcholine receptor M2 (Rattus norvegicus, UniProt P10980); test: Compound tested in vitro for displacement of [3H]quinuclidinyl benzilate from rat cerebellum membrane expressing muscarinic M2 receptor; type: tissue-based
T1 sequence (P10980 whole entry): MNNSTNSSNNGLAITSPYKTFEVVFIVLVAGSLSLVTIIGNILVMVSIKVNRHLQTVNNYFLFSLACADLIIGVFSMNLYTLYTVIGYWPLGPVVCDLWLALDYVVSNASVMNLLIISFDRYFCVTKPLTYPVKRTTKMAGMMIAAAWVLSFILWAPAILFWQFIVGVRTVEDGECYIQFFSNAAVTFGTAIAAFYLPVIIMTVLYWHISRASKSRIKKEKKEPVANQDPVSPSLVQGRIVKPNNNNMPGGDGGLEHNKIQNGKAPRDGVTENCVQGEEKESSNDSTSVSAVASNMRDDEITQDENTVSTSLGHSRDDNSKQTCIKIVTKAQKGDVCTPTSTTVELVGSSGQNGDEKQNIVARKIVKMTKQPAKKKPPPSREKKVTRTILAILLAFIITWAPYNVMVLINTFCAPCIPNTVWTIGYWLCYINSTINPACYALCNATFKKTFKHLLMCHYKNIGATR
Outline: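 Male Wistar rat cerebellum homogenised in 0.32 M sucrose, spun at 900g then 11500g (4 °C), pellet washed in 5 mM Tris-HCl pH 7.4, stored -80 °C. Incubation in 50 mM Na+/K+ phosphate pH 7.4 with 0.06 nM [3H]QNB and 150 μg protein, 60 min at 25 °C. Nonspecific binding with 10 μM atropine. Filtration, scintillation counting. Triplicate, single experiment. Logit-log IC50 converted to Ki by Cheng-Prusoff.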

[3] = molecular target: T2, Muscarinic acetylcholine receptor M1 (Rattus norvegicus, UniProt P08482); test: Displacement of [3H]pirenzepine from rat cortex membrane expressing muscarinic M1 receptor
T2 sequence (P08482 whole entry): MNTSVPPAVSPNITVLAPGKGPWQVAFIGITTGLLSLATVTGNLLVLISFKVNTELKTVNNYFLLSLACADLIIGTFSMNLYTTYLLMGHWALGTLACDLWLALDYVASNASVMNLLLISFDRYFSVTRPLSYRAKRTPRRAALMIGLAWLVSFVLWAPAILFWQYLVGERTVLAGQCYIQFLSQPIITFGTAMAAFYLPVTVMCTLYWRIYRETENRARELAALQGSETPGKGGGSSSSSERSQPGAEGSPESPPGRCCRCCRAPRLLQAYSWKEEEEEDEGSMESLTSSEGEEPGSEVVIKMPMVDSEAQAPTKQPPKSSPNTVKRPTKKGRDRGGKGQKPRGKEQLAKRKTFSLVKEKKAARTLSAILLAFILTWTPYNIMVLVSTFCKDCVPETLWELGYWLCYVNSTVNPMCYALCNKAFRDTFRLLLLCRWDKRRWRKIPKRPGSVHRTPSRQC
Outline: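 M1 binding: male Wistar rat cerebral cortex membranes were resuspended in 8.3 mM Tris-HCl with 1.25 mM MnCl2, pH 7.4. Membranes (250 μg protein) were incubated with about 1.0 nM [3H]pirenzepine for 60 min at 25 °C. Atropine 10 μM defined nonspecific binding. Bound radioactivity was collected by filtration and counted by scintillation. IC50 came from logit-log analysis, converted by Cheng-Prusoff to Ki; single experiment in triplicate.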

[4] = Minimum dose required for subcutaneous administration to improve scopolamine-induced impairment of passive avoidance task in mouse(anti-amnesic effect)
[5] = system: Muscarinic acetylcholine receptors M1 & M2 (Rattus norvegicus); test: The ratio of Ki for M2 receptor to the Ki for M1 receptor was determined
[6] = system: Mus musculus; test: Dose sc producing more than 30 mg of saliva as a total amount was determined in vivo in mice; type: functional
Outline: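 Male ICR mice given test compound subcutaneously. Saliva collected at 15 and 45 min after dosing. ED30mg is the dose giving more than 30 mg total saliva. Start at 30 mg/kg, then lower each dose to one-third of the previous until the criterion fails. 3-6 mice per dose group.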

[7] = system: Rattus norvegicus; test: Increase in blood pressure of pithed rats after intravenous administration at 0.1 mg/kg; type: functional
Outline: (§1)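 Male Wistar rats (ca. 200–300 g) were ether-anesthetized, tracheally catheterized, pithed with a steel rod and ventilated with room air. Drugs were given iv via the left femoral vein. Arterial pressure was recorded from the left common carotid artery, with body temperature held at 37 °C.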

[8] = molecular target: T3, Muscarinic acetylcholine receptor M2 (Mus musculus) (UniProt Q9ERZ4); test: In vivo muscarinic effect of […] hypothermia against central M2 receptor in mice at dose under 30 mg/kg sc (2 degree Celsius); type: functional, organism-based; set-up: dose 30 mg/kg
T3 sequence (whole entry): T1 sequence (P10980 whole entry) with V270G, R316K, K321R, A331T, V336A
Outline: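 Male ICR mice given test compound subcutaneously. Rectal temperature taken by thermoprobe before dosing and 30 min after. ED for a 2 °C fall was found by starting at 30 mg/kg and lowering each dose to one-third of the previous until no drop over 2 °C was seen. 3-6 mice per dose group.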

[9] = molecular target: T4, Muscarinic acetylcholine receptor M1 (Rattus norvegicus) (UniProt P08482); test: Compound was tested for percent inhibition against displacement of [3H]pirenzepine from rat cortex membrane expressing muscarinic M1 receptor at 10^-6 M
T4 sequence (whole entry): T2 sequence (P08482 whole entry)

[10] = system: Mus musculus; test: Dose producing more than 30 mg of saliva as a total amount was determined in vivo in mice; type: functional
Outline: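 Male ICR mice were dosed sc, and saliva was collected at 15 and 45 min after dosing. ED30mg is the dose giving more than 30 mg total saliva. Dosing started at 30 mg/kg and fell stepwise by thirds. Each dose group had 3-6 mice.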

[11] = molecular target: T1, Muscarinic acetylcholine receptor M2; test: Tested against muscarinic M2 receptor by displacement of [3H]quinuclidinyl benzilate from rat cerebellum membrane; type: tissue-based
Outline: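 M2 binding: male Wistar rat cerebellum membranes (150 μg protein) were incubated with 0.06 nM [3H]QNB in 50 mM Na+/K+ phosphate, pH 7.4, for 60 min at 25 °C. Atropine 10 μM defined nonspecific binding. Bound radioactivity was collected by filtration and counted by scintillation. Ki came from logit-log IC50 with Cheng-Prusoff correction; single experiment in triplicate, with 95% confidence intervals.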

[12] = system: Rattus norvegicus; test: Increase in blood pressure of pithed rats after intravenous administration at 3 mg/kg; type: functional; outline: as §1

Structure (SMILES) | Ki [3] [µM] | MED [4] [mg/kg] | inhibition [9] [%] | further results
CN1CCC2(CC1)OC(=S)N(C(C)(C)C)C2=O.Cl | 0.21 | – | – | ED delta [8]: 30 mg/kg; Ki [2]: 2.1 µM; ED30 [6]: > 30 mg/kg
CCN1C(=O)C2(CCN(C)CC2)OC1=S | 0.89 | – | – | ED delta [8]: 30 mg/kg; Ki [2]: 4.3 µM; ED30 [6]: 30 mg/kg
CN1CCC2(CC1)OC(=S)NC2=O | > 10 | 30 | 0 | –
COC(=O)CN1C(=O)OC2(CCN(C)CC2)C1=O | > 10 | – | 40 | –
C=CCN1C(=O)OC2(CCN(C)CC2)C1=O | 5.1 | > 30 | – | –
CCN1C(=O)OC2(CCN(CCCC(=O)OC)CC2)C1=O | > 10 | 30 | 0 | –
CN1CCC2(CC1)OC(=O)N(c1cccc(Cl)c1)C2=O | 12 | 0.3 | – | –
CN1CCC2(CC1)OC(=O)NC2=O | > 10 | > 30 | 0 | –
CN1CCC2(CC1)OC(=O)N(CC(N)=O)C2=O | > 10 | > 30 | 36 | –
CN1CCC2(CC1)OC(=O)N(C)C2=O | 16 | > 30 | – | –
CCN1C(=O)OC2(CCCN(C)C2)C1=O (configuration not stated) | > 10 | > 30 | – | –
CCN1C(=O)OC2(CCN(C)C2)C1=O (configuration not stated) | > 10 | > 30 | – | –
CN1CCC2(CC1)OC(=S)N(c1ccccc1)C2=O | 4 | – | – | –
COC(=O)CCCN1C(=O)OC2(CCN(C)CC2)C1=O | 6.4 | > 30 | – | –

Continued, in another order:

Ki [3] [µM] | MED [4] [mg/kg] | inhibition [9] [%] | Structure (SMILES) | further results
0.46 | 0.1 | – | Br.CCN1C(=O)CC2(CCN(C)CC2)C1=O | ED delta [1]: 1 mg/kg; Ki [2]: 0.97 µM; M2/M1 Index [5]: 2.1; ED30 [6]: 0.5 mg/kg; BP [7]: 12 mmHg
1.5 | – | – | CN1CCC2(CC1)OC(=O)N(C(C)(C)C)C2=O | –
> 10 | > 30 | 10 | CN1CCC2(CC1)OC(=O)N(CCN1CCOCC1)C2=O | –
> 10 | – | 2 | CCN1C(=O)OC2(CCN(Cc3ccccc3)CC2)C1=O | –
7.8 | 0.3 | – | CCN1C(=O)OC2(CCNCC2)C1=O.Cl | ED delta [1]: >30 mg/kg; ED30 [10]: > 30 mg/kg
5 | 0.3 | – | CCN1C(=O)OC2(CCN(C)CC2)C1=O.Cl | ED delta [1]: >30 mg/kg; ED30 [10]: 30 mg/kg; Ki [11]: 7.8 µM; M2/M1 Index [5]: 1.5; BP [12]: 24 mmHg
> 10 | > 30 | 0 | CCN1C(=O)OC2(CCN(CC#CCOC(=O)Nc3cccc(Cl)c3)CC2)C1=O | –

From ChEMBL document CHEMBL1126758, “Synthesis and structure-activity studies of a series of spirooxazolidine-2,4-diones: 4-oxa analogues of the muscarinic agonist 2-ethyl-8-methyl-2,8-diazaspiro[4.5]decane-1,3-dione” (J Med Chem, 1993)
